Only some compounds are listed: those with a hit (about 4.9% of all), similar ones and a draw of the others.
STAT1 act-1 – increases IFN-gamma driven STAT1 reporter signal. activation (% of control), % at 5.5 µM. NIH 3T3 STAT1-luciferase reporter, luminescence; 100% = IFN-gamma alone, no compound. 200,000 compounds, 2.6% hits. AID 932;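 active means activation above the screen-wide mean activation plus 3 SD, cut at about 130% in these data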;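 further: raw ratio to IFN-gamma control signal so 100% means no change and 0% no light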
STAT3 act-1 – increases IL-6 driven STAT3 reporter signal | U3A cells, IL-6 STAT3-luciferase reporter, luminescence; 100% = signal with IL-6 EC80 alone | activation (% of control), % at 5.6 µM | 190,000 compounds, 0.91% hits | AID 871;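 active means activation above the screen-wide mean of compound activation plus 3 SD, cut at about 130% in these data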;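 further: 0% = background luminescence of wells with medium and substrate only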
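System – human U3A cells carrying STAT3-luciferase construct · Probe or stimulus – Interleukin-6, 33 ng/mL · Schedule – compound 1 h, then IL-6 6 h at 37 °C · Signal – luminescence from STAT3-driven luciferase reporter · Evaluation – percent of IL-6-only median luminescence · Benchmarks – IL-6-only high control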
STAT3 blocker – inhibitors of IL-6 induced STAT3 signaling; inhibition, % at 5.5 µM; U3A cells, IL-6 STAT3-luciferase reporter, luminescence; host cell line lacks STAT1; 190,000 compounds, 0.89% hits;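 active means inhibition above the mean inhibition across all screened compounds plus 3 SD, cut at about 44% in these data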;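 further: 0% = DMSO only wells and 100% = 100 µM nifuroxazide control wells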
APP 5'UTR act – activates APP 5'UTR luciferase reporter | SH-SY5Y APP 5'UTR luciferase reporter, luminescence; zero percent = DMSO vehicle wells | activation, % at 2 µM | 190,000 compounds, 1% hits | AID 1276;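 active means activation above a set limit, based on mean plus 3 SD of controls, cut at about 140% in these data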
STAT1 blocker – STAT1 signaling inhibition. NIH 3T3 STAT1-luciferase reporter, IFN-gamma, luminescence. inhibition, % at 5.5 µM. 200,000 compounds, 0.35% hits. AID 920;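 active means inhibition above a set limit, the mean inhibition across all tested compounds plus 3 SD, cut at about 34% in these data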;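 further: 0% = IFN-gamma with DMSO and 100% = IFN-gamma with 300 µM nifuroxazide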
NF-kB expr up – NF-kB expression increase, human neuronal cells; NF-kB reporter expression; hits give high values; fold change at 12.5 µM; 190,000 compounds, 1.6% hits; AID 1239; in the data active means fold change above about 3.3
STAT3 act-2 – STAT3 activation, confirmation assay; shares compounds with STAT3 act-1; U3A STAT3-luciferase reporter, IL-6 potentiation, luminescence; U3A cells lack STAT1; 100 means same as IL-6 alone; potentiation (% of control), % at 5.7 µM; 1,200 compounds, 64% hits;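 active means percent activation of the STAT3 luciferase reporter above a set limit taken from the earlier primary screen, cut at about 130% in these data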;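 further: 0% = background signal of medium plus substrate and 100% = median of IL-6 with DMSO wells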
NFkB act STAT3ct – NF-kappaB activation in STAT3 activator counter-screen. shares compounds with STAT3 act-1. human cells, NF-kappaB reporter activation. activation (% of control), % at 5.7 µM. 1,200 compounds, 11% hits. AID 1309; in the data active means activation above about 120%;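 further: reporter induced by TNF-alpha stimulation; 100% = median of stimulated DMSO wells and 0% = no signal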
STAT1 act-2 – activates STAT1, counter-screen to STAT3 activators. shares compounds with STAT3 act-1. NIH 3T3 STAT1-luciferase reporter, IFN-gamma, luminescence. activation (% of control), % at 5.7 µM. 1,200 compounds, 13% hits;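 active means activation above the solvent-only control well mean plus 3 SD, set per screening run, cut at about 120% in these data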;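 further: 100% = IFN-gamma with DMSO median signal so 100% means no change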
The depositor's hits bear a star.

Results for COc1ccc(-c2nn(C)c3sc(C(=O)N4CCOCC4)cc23)cc1OC ?
STAT1 act-1: 99.3; STAT3 act-1: 79.9; STAT3 blocker: 29.6; APP 5'UTR act: 20.8; STAT1 blocker: 2.0; NF-kB expr up: 0.71

What do the screens show for `CC(=O)Nc1nc(-c2cc([N+](=O)[O-])cs2)cs1`?
STAT1 act-1: 99.7; STAT3 act-1: 83.6; STAT3 blocker: 25.3; APP 5'UTR act: -11.7; STAT1 blocker: -1.7; NF-kB expr up: 1.22

What do the screens show for `O=C(O)[C@@H]1[C@@H]2C[C@@H]2CN1c1ncccc1[N+](=O)[O-]`?
STAT1 act-1: 104.7; STAT3 act-1: 100.9; STAT3 blocker: 3.6; APP 5'UTR act: -1.9; STAT1 blocker: -6.7; NF-kB expr up: 0.89

What do the screens show for `Cc1ccccc1N(CC(=O)N/N=C/c1cc(Br)c(C)o1)S(C)(=O)=O`?
STAT1 act-1: 110.1; STAT3 act-1: 96.6; STAT3 blocker: 12.0; APP 5'UTR act: -18.4; STAT1 blocker: -11.1; NF-kB expr up: 0.96

How did CCOC(=O)c1nc2ccccc2nc1C do in these assays?
STAT1 act-1: 99.1; STAT3 act-1: 100.3; STAT3 blocker: 3.2; APP 5'UTR act: -1.8; STAT1 blocker: 1.0; NF-kB expr up: 0.86

How did O=C(Nc1c(Cl)cc(Cl)cc1-c1nc2ccccc2s1)c1ccc(Br)o1 do in these assays?
STAT1 act-1: 89.6; STAT3 act-1: 139.1*; STAT3 blocker: -51.6; APP 5'UTR act: -11.9; STAT1 blocker: 11.2; NF-kB expr up: 0.81; STAT3 act-2: 114.8; NFkB act STAT3ct: 100.9; STAT1 act-2: 70.6

What do the screens show for `N#CCC(=O)Nc1ccc(C(=O)NCC(c2ccco2)N2CCCCC2)cc1` (stereo not drawn)?
STAT1 act-1: 99.1; STAT3 act-1: 107.3; STAT3 blocker: 0.8; APP 5'UTR act: 10.6; STAT1 blocker: -1.1; NF-kB expr up: 1.17

How did CC(C)CCNC(=O)Cc1ccccc1[N+](=O)[O-] do in these assays?
STAT1 act-1: 90.8; STAT3 act-1: 150.0*; STAT3 blocker: -47.0; APP 5'UTR act: 12.0; STAT1 blocker: 10.2; NF-kB expr up: 0.92; STAT3 act-2: 128.2; NFkB act STAT3ct: 101.9; STAT1 act-2: 95.6

Results for Cc1cc(NC(=O)c2noc3c2CCc2ccccc2-3)no1 ?
NF-kB expr up: 1.66

Results for O=C(CSc1nnc(COc2ccc(Cl)cc2)o1)N1CCOCC1 ?
STAT1 act-1: 100.0; STAT3 act-1: 96.0; STAT3 blocker: 4.7; APP 5'UTR act: -1.1; STAT1 blocker: 0.1; NF-kB expr up: 1.18

What do the screens show for `CCOc1ccc(C(=O)c2cc([N+](=O)[O-])ccc2N2CCOCC2)cc1`?
STAT1 act-1: 122.5; STAT3 act-1: 166.0*; STAT3 blocker: -68.4; APP 5'UTR act: -94.1; STAT1 blocker: -25.4; NF-kB expr up: 3.62*; STAT3 act-2: 127.1; NFkB act STAT3ct: 164.8*; STAT1 act-2: 131.6*

Results for Brc1ccc(-c2noc(CCc3ccccc3)n2)cc1 ?
STAT1 act-1: 100.6; STAT3 act-1: 97.4; STAT3 blocker: 5.9; APP 5'UTR act: 17.7; STAT1 blocker: -0.6

What do the screens show for `Cn1c(=O)oc2cc(S(=O)(=O)NCCC(=O)N3CCc4ccccc43)ccc21`?
STAT1 act-1: 101.4; STAT3 act-1: 140.3*; STAT3 blocker: -46.8; APP 5'UTR act: -8.6; STAT1 blocker: -1.6; NF-kB expr up: 1.05; STAT3 act-2: 123.6; NFkB act STAT3ct: 102.2; STAT1 act-2: 98.9

How did CCCCc1c(C)nc2ccc(C(=O)OCC)cc2c1Cl do in these assays?
STAT1 act-1: 105.9; STAT3 act-1: 102.5; STAT3 blocker: -3.4; APP 5'UTR act: 11.4; STAT1 blocker: -6.5; NF-kB expr up: 1.28

What do the screens show for `COc1ccc(OCCC(=O)NCCN2CCOCC2)cc1`?
STAT1 act-1: 98.8; STAT3 act-1: 100.6; STAT3 blocker: 3.9; APP 5'UTR act: 8.0; STAT1 blocker: -0.1; NF-kB expr up: 1.09

Results for CC(=O)Nc1nc(-c2ccc(Cl)cc2)nc(C)c1C(C)=O ?
STAT1 act-1: 89.2; STAT3 act-1: 136.8*; STAT3 blocker: -41.8; APP 5'UTR act: 36.2; STAT1 blocker: 11.7; NF-kB expr up: 1.44; STAT3 act-2: 121.6; NFkB act STAT3ct: 103.5; STAT1 act-2: 96.2

How did COc1ccc(C2CC3(CC(C)(C)NC(=O)N3)Oc3cc(O)ccc32)cc1 (stereo not drawn) do in these assays?
STAT1 act-1: 102.1; STAT3 act-1: 211.3*; STAT3 blocker: -125.2; APP 5'UTR act: 4.3; STAT1 blocker: -2.2; NF-kB expr up: 1.18; STAT3 act-2: 176.3*; NFkB act STAT3ct: 110.0; STAT1 act-2: 118.6

How did O=C1CCCCCN1Cc1nnc(SCc2nc3ccccc3s2)n1-c1ccccn1 do in these assays?
STAT1 act-1: 127.2; STAT3 act-1: 139.8*; STAT3 blocker: -39.1; APP 5'UTR act: 85.6; STAT1 blocker: -28.4; NF-kB expr up: 1.07; STAT3 act-2: 150.6*; NFkB act STAT3ct: 128.5*; STAT1 act-2: 144.9*

What do the screens show for `O=C(OCc1cccc(F)c1)c1ccc2c(c1)-c1ccccc1C2=O`?
STAT1 act-1: 108.7; STAT3 act-1: 87.8; STAT3 blocker: 19.8; APP 5'UTR act: 2.7; STAT1 blocker: -9.7; NF-kB expr up: 1.47

Results for CC1CCCC(C)N1C(=O)COC(=O)C(Cc1ccccc1)NC(=O)c1cccs1 (stereo not drawn) ?
STAT1 act-1: 94.7; STAT3 act-1: 96.6; STAT3 blocker: 7.4; APP 5'UTR act: -14.7; STAT1 blocker: 5.8; NF-kB expr up: 1.13

Results for O=C(Cc1cnc2ncnn2c1)N1CCc2c([nH]c3ccccc23)C1c1ccccc1F (stereo not drawn) ?
STAT1 act-1: 90.6; STAT3 act-1: 144.2*; STAT3 blocker: -49.1; APP 5'UTR act: 31.3; STAT1 blocker: 8.4; NF-kB expr up: 1.77; STAT3 act-2: 140.2*; NFkB act STAT3ct: 104.0; STAT1 act-2: 102.0
